The source of these data is ChEMBL document CHEMBL1154914, “Orally bioavailable anti-HBV dinucleotide acyloxyalkyl prodrugs” (Bioorg Med Chem Lett, 2010).

Data set [1] can be described thus: Cytotoxicity against african green monkey Vero cells after 24 hrs by MTT assay. It counts as cell-based. Particulars: chlorocebus sabaeus. In general terms: Tetrazolium assays rely on reduction of a dye to a coloured formazan, in cell work by metabolically active cells.
Data set [2] in a line: Cytotoxicity against MDBK cells after 24 hrs by MTT assay. In kind it is cell-based, Bos taurus. The settings on record: cattle.
Data set [3] concerns Hepatitis B virus. Nature of the data set: Antiviral activity against HBV infected in mouse assessed as liver HBV DNA level at 300-400 mg/kg, po QD for 14 days by Southern blotting. It counts as functional, organism-based. An outline of the steps: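 HBV transgenic mice, pre-biopsied for liver HBV DNA and block-randomized (8/group). Dosed 300 to 400 mg/kg by oral gavage once daily for 14 days in 0.05 M citric acid pH 2.4 (0.1 mL per 20 g). Liver Southern blot with a 32P HBV genomic probe, hybridized overnight at 60°C and read by phosphorimaging. Viral DNA was ratioed to the transgene band (1.3 copies/cell). ADV was the positive control.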

The nature of data set [4]: Half life in simulated gastric fluid after 1 hr by reverse phase HPLC. In kind it is physicochemical. The essentials:
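Prodrug stock of 2 mg/200 μL DMSO, diluted 1:20 in USP simulated gastric fluid and held at 37 °C for 1 h. Timed aliquots were quenched with methanol, brought to pH 6.0 with NH4OAc/NaOH, centrifuged and concentrated. Read by reversed-phase C18 HPLC using a 30 min gradient from 0.1 M NH4OAc to 80:20 CH3CN:NH4OAc at 1 mL/min.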

Data set [5] is described as follows: Cytotoxicity against human HFF cells after 24 hrs by MTT assay. In kind it is cell-based.
Data set [6] relates to Hepatitis B virus. Nature of the data set: Antiviral activity against 3TC-resistant HBV with polymerase M204V mutation infected in HepG2.2.15 cells assessed as nucleic acid and protein levels dosed daily for 9 days and measured 24 hrs after last treatment by Southern blot hybridization. In kind it is functional, organism-based, HepG2 2.2.15. Particulars: for EC50: Hepatitis B virus, HepG2 2.2.15.

In data set [7] the test system is Hepatitis B virus. Nature of the data set: Antiviral activity against ADV-resistant HBV N236T mutation infected in HepG2.2.15 cells assessed as nucleic acid and protein levels dosed daily for 9 days and measured 24 hrs after last treatment by Southern blot hybridization. The settings on record: for EC50: Hepatitis B virus, HepG2 2.2.15. In kind it is functional, organism-based, HepG2 2.2.15.

Data set [8] relates to Hepatitis B virus. The data set can be described thus: Antiviral activity against 3TC-resistant HBV with polymerase LMMV mutation infected in HepG2.2.15 cells assessed as nucleic acid and protein levels dosed daily for 9 days and measured 24 hrs after last treatment by Southern blot hybridization. In kind it is functional, organism-based, HepG2 2.2.15. The settings on record: for EC50: Hepatitis B virus, HepG2 2.2.15.

The subject of data set [9] is Hepatitis B virus. The data set can be described thus: Antiviral activity against 3TC-resistant HBV with polymerase L180M mutation infected in HepG2.2.15 cells assessed as nucleic acid and protein levels dosed daily for 9 days and measured 24 hrs after last treatment by Southern blot hybridization. In kind it is functional, organism-based, HepG2 2.2.15. The settings on record: for EC50: Hepatitis B virus, HepG2 2.2.15.

Data set [10] has as its system Hepatitis B virus. Nature of the data set: Antiviral activity against 3TC-resistant HBV with polymerase M204I mutation infected in HepG2.2.15 cells assessed as nucleic acid and protein levels dosed daily for 9 days and measured 24 hrs after last treatment by Southern blot hybridization. It counts as functional, organism-based, HepG2 2.2.15. The settings on record: for EC50: Hepatitis B virus, HepG2 2.2.15.

The subject of data set [11] is Hepatitis B virus. Nature of the data set: Antiviral activity against wild type HBV infected in HepG2.2.15 cells assessed as nucleic acid and protein levels dosed daily for 9 days and measured 24 hrs after last treatment by Southern blot hybridization. The settings on record: for EC50: Hepatitis B virus, HepG2 2.2.15. It counts as functional, organism-based, HepG2 2.2.15.

The subject of data set [12] is Hepatitis B virus. Nature of the data set: Antiviral activity against HBV infected in mouse assessed as reduction in liver HBV DNA level dosed po QD for 14 days by Southern blotting. In kind it is functional, organism-based. An outline of the steps:
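HBV transgenic mice, pre-biopsied for liver HBV DNA and block-randomized (8/group). Gavaged at 1, 5, 10 or 100 mg/kg once daily for 14 days in 0.05 M citric acid pH 2.4, against placebo and an ADV control. Liver taken after the last dose. HBV DNA by Southern blot with a 32P genomic probe and phosphorimaging, normalized to the transgene band (1.3 copies/cell).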

For a further data set, the system named is Mus musculus. The data set can be described thus: Toxicity against HBV infected mouse at 300-400 mg/kg, po QD for 14 days. The settings on record: in vivo, 336 h. It counts as organism-based.
Data set [13] is described as follows: Half life in simulated intestinal fluid after 1 hr by reverse phase HPLC. In kind it is physicochemical. The essentials: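 Prodrug stock (2 mg per 200 μL DMSO) diluted 1:20 into simulated intestinal fluid and held at 37 °C for 1 h. Aliquots at selected times were quenched with methanol, brought to pH 6.0 with NH4OAc/NaOH, centrifuged, concentrated and redissolved in 0.1 M NH4OAc. Analysed by reversed-phase C18 HPLC with photodiode-array detection, 0.1 M NH4OAc to 80:20 CH3CN:NH4OAc gradient over 30 min.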

SMILES strings stand for the structures. Active and inactive are the calls of the source. The rule behind the calls is not given here.

Usually CC50 stands for the concentration at which the toxic effect on the cells reaches its halfway point. The term half-life denotes the time in which the quantity being followed falls by half. Usually EC90 stands for the concentration at which the effect reaches the 90% level. Usually EC50 stands for the midpoint of the concentration-response curve.

For the molecule `CO[C@@H]1[C@H](OP(=O)(OC[C@H]2O[C@@H](n3cnc4c(N)ncnc43)C[C@@H]2O)SCOC(=O)C(C)(C)C)[C@@H](CO)O[C@H]1n1ccc(=O)[nH]c1=O` (stereo partly drawn), the cytotoxic concentration (CC50) at 24 h in data set [1], in data set [2] and in data set [5] was > 1 mM throughout. Besides, in the data set with Hepatitis B virus [3], the result was Active. The half-life in data set [4] was > 60 min.
Regarding `CC(C)(C)C(=O)OCOP(=O)(COCCn1cnc2c(N)ncnc21)OCOC(=O)C(C)(C)C` [ADEFOVIR DIPIVOXIL], the EC90 came to 7.2 µM in the data set with Hepatitis B virus [6]; 29 µM with Hepatitis B virus [7]; 8.3 µM in the data set with Hepatitis B virus [8]; 8.2 µM with Hepatitis B virus [9]; 8 µM with Hepatitis B virus [10]; 7 µM in the data set on Hepatitis B virus [11]. The 50% effective concentration (EC50) came to 1800 nM in the data set with Hepatitis B virus [6]; 7500 nM with Hepatitis B virus [7]; 2.2 µM in the data set with Hepatitis B virus [8]; 2100 nM with Hepatitis B virus [9]; 2000 nM in the data set on Hepatitis B virus [10]; 1500 nM with Hepatitis B virus [11].
Regarding `CO[C@@H]1[C@H](OP(=O)(OC[C@H]2O[C@@H](n3cnc4c(N)ncnc43)C[C@@H]2O)SCOC(=O)OC(C)C)[C@@H](CO)O[C@H]1n1ccc(=O)[nH]c1=O` (stereo partly drawn) [INARIGIVIR SOPROXIL], the half-maximal cytotoxic concentration (CC50) at 24 h in [1], in [2] and in data set [5] was > 1 mM in each case. Also, the concentration for an effect of 90% (EC90) was determined as 8.3 µM in the data set with Hepatitis B virus [6]; 8.7 µM in the data set on Hepatitis B virus [7]; 9.3 µM with Hepatitis B virus [8]; 8.6 µM with Hepatitis B virus [9]; 9.2 µM with Hepatitis B virus [10]; 8.5 µM in the data set with Hepatitis B virus [11]. Also, the 50% effective concentration (EC50) turned out to be 2400 nM in the data set with Hepatitis B virus [6]; 2800 nM in the data set with Hepatitis B virus [7]; 3.1 µM in the data set with Hepatitis B virus [8]; 2100 nM with Hepatitis B virus [9]; 3000 nM with Hepatitis B virus [10]; 2500 nM with Hepatitis B virus [11]. The results for the Activity result with Hepatitis B virus [12] and with Mus musculus were “Dose-dependent effect” and “Non-toxic”, respectively. Further, the outcome in the data set with Hepatitis B virus [3] was Active. The half-life in data set [4] was > 60 min.
In the case of `CO[C@@H]1[C@H](OP(=O)(S)OC[C@H]2O[C@@H](n3cnc4c(N)ncnc43)C[C@@H]2O)[C@@H](CO)O[C@H]1n1ccc(=O)[nH]c1=O` (stereo partly drawn) [INARIGIVIR], the CC50 at 24 h in [1], in data set [2] and in data set [5] was > 1 mM in each case. Moreover, the results for the half-life in data set [4] and in data set [13] were < 15 min and 60 min, respectively.
Take `Nc1ccn([C@@H]2CS[C@H](CO)O2)c(=O)n1` [LAMIVUDINE]: the EC90 in the data set with Hepatitis B virus [6] was >100 µM; with Hepatitis B virus [7] it was 0.8 µM; with Hepatitis B virus [8], >100 µM; in the data set with Hepatitis B virus [9], 20 µM; with Hepatitis B virus [10] it was >100 µM; in the data set with Hepatitis B virus [11], 0.7 µM. For the same molecule, the EC50 in the data set on Hepatitis B virus [6] was > 100000 nM; with Hepatitis B virus [7], 200 nM; in the data set with Hepatitis B virus [8], > 100 µM; in the data set with Hepatitis B virus [9], 5300 nM; with Hepatitis B virus [10] it was > 100000 nM; in the data set on Hepatitis B virus [11], 200 nM.
